This is an account of results in ChEMBL document CHEMBL1123956, “Nitrosoureido nucleosides as potential inhibitors of nucleotide biosynthesis” (J Med Chem, 1988).

SMILES strings stand for the structures. Where “and” joins values, the source holds several entries; their conditions need not be identical. Equal values may be shown once.

Data set [1] is described as follows: (§1) Half life was measured at pH 7. The format is ADME. The essentials: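 Stability in pH 7 buffer, followed by HPLC; reported as half-life. The method is taken from an earlier paper.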
The next data set concerns HEp-2. The experiment in a line: Inhibition of colony formation of H.Ep-2 cells. As to conditions: Homo sapiens, read-out: I50. The class given is functional, cell-based. Put shortly: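 H.Ep.-2 cells exposed to drug over a 12-day period. Colony formation was scored against untreated controls, and I50 was taken as the concentration giving 50% inhibition.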
Data set [2] concerns L1210. The experiment in a line: Inhibition of proliferation of L1210 cells. As to conditions: Mus musculus, read-out: I50. The class given is functional, cell-based. Put shortly:
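L1210 cells in suspension culture with drug for 48 h. I50 was the concentration giving 50% inhibition of proliferation relative to controls.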

The subject of the next data set is Mus musculus. The experiment in a line: Percent increase in life span of p388 leukemia induced mice was determined at a dose of 200 mg/kg upon ip administration on days 1-5. The format is functional. The note with it: route intraperitoneal. Put shortly: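 Mice implanted with 10⁶ P388 leukemia cells were dosed intraperitoneally once daily on days 1-5 after implant. Activity is expressed as % increase in life span, and 30-day survivors were recorded.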

The nature of data set [3]: as §1. The format is ADME. The essentials:
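Stability in pH 7 buffer, with decomposition followed by HPLC and the half-life taken from it.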
This is another data set of the same source.

The test system of data set [4] is L1210. The experiment in a line: Number of cells present measured with the Coulter counter at 100 uM conc. The class given is functional, Mus musculus. Put shortly:
(§2)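 L1210 suspension cultures with agent for 30 min or 18 h, then a further 4 h with radiolabelled precursor. Cells were counted by Coulter counter and expressed as R, the count relative to the initial cell number (R = 1.0). R < 1.0 means a fall below the starting number; R > 1.0 means proliferation.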

Data set [5] has as its system L1210. The experiment in a line: Number of cells present measured with the Coulter counter at 25 uM conc. The class given is functional, Mus musculus. Put shortly: as §2
Data set [6] has as its system L1210. The experiment in a line: Number of cells present measured with the Coulter counter at 50 uM conc. The class given is functional, Mus musculus. Put shortly: as §2
In data set [7] the test system is L1210. The experiment in a line: Size distribution of cells at 100 uM conc. The class given is functional, Mus musculus. Put shortly: (§3)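 L1210 suspension cultures with agent for 30 min or 18 h, then a 4-h labelling period. Size distribution was measured on a Model ZH Coulter Counter. The value is the instrument setting at the peak of cell size; higher settings mean larger cells.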

Data set [8] deals with L1210. The experiment in a line: Size distribution of cells at 25 uM conc. The class given is functional, Mus musculus. The essentials: as §3
Data set [9] relates to L1210. The experiment in a line: Size distribution of cells at 50 uM conc. The class given is functional, Mus musculus. Put shortly:
as §3

Data set [10] relates to L1210. The experiment in a line: percent synthesis of DNA in L1210 cells when incubated with the compound for 30 min using […] as radioligand at 50 uM conc. The class given is functional, Mus musculus. Put shortly: (§4)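 DNA synthesis in L1210 suspension cultures preincubated with agent for 30 min or 18 h. [3H]dThd was then added to the medium, and incorporation into DNA was sampled at 1-h intervals over 4 h. Values are for the 4-h labelling period, as % of untreated control.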

Data set [11] deals with L1210. The experiment in a line: percent synthesis of DNA in L1210 cells when incubated with the compound for 18 h using […] as radioligand at 25 uM conc. The class given is functional, Mus musculus. Put shortly:
as §4

Data set [12] concerns L1210. The experiment in a line: percent synthesis of DNA in L1210 cells when incubated with the compound for 18 h using […] as radioligand at 50 uM conc. The class given is functional, Mus musculus. Put shortly:
as §4

Data set [13] deals with L1210. The experiment in a line: percent synthesis of DNA in L1210 cells when incubated with the compound for 30 min using […] as radioligand at 100 uM conc. The class given is functional, Mus musculus. Put shortly:
as §4

For data set [14], the system named is L1210. The experiment in a line: percent synthesis of protein in L1210 cells when incubated with the compound for 18 h uusing [3H]L-Leu as radioligand at 50 uM conc. The format is functional, Mus musculus. Put shortly: (§5)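 Protein synthesis in L1210 suspension cultures preincubated with agent for 30 min or 18 h. [4,5-3H]-L-leucine was then added, and incorporation into protein was sampled hourly over 4 h. Values are 4-h incorporation as % of untreated control.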

The test system of data set [15] is L1210. The experiment in a line: percent synthesis of protein in L1210 cells when incubated with the compound for 30 min using [3H]L-Leu as radioligand at 50 uM conc. The class given is functional, Mus musculus. Put shortly: as §5
In data set [16] the test system is L1210. The experiment in a line: percent synthesis of RNA in L1210 cells when incubated with compound for 18 hr using […] as radioligand at 25 uM conc. The class given is functional, Mus musculus. Put shortly: (§6)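 RNA synthesis in L1210 suspension cultures preincubated with agent for 30 min or 18 h. [5-3H]Urd was then added, and incorporation into RNA was sampled hourly over 4 h. Values are 4-h incorporation as % of untreated control.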

Data set [17] has as its system L1210. The experiment in a line: percent synthesis of RNA in L1210 cells when incubated with compound for 18 hr using […] as radioligand at 50 uM conc. The format is functional, Mus musculus. Put shortly: as §6
For data set [18], the system named is L1210. The experiment in a line: percent synthesis of RNA in L1210 cells when incubated with compound for 30 min using […] as radioligand at 100 uM conc. The format is functional, Mus musculus. The essentials: as §6
Data set [19] deals with L1210. The experiment in a line: percent synthesis of RNA in L1210 cells when incubated with compound for 30 min using [3H]dThd as radioligand at 50 uM conc. The class given is functional, Mus musculus. As to conditions: in the assay text read “[5-3H]Urd” for “[3H]dThd”. Put shortly: as §6

As to `CCN(N=O)C(=O)NCC1OC(n2cc(C)c(=O)[nH]c2=O)CC1O` (stereo unspecified), in [1], the half-life (as a rule, the time needed for the level to fall by half in the phase considered) is 1140 min. Also, the IC50 with HEp-2 and in the data set on L1210 [2] was greater than 87 µM each time. Moreover, in the data set on Mus musculus, the ILS (commonly how much longer treated animals lived than controls) at 200 mg/kg is 0%.

In the case of `Cc1cn(C2CC(O)C(C(=O)Nc3ccc(NC(=O)N(C)N=O)cc3)O2)c(=O)[nH]c1=O` (stereo unspecified), the half-life in [1] was 24 min. Also, the IC50 in the data set on HEp-2 is 46 µM; in the data set on L1210 [2] it was greater than 90 µM. Besides, the ILS at 200 mg/kg with Mus musculus stood at 79%.

In data set [3], `O=NN(CCCl)C(=O)N[C@H]1C(O)O[C@H](CO)[C@@H](O)[C@@H]1O` (stereo partly specified) [CHLOROZOTOCIN] returned a T1/2 of 52.5 min.

For the compound `O=NN(CCCl)C(=O)NC1CCCCC1` [LOMUSTINE], the Cell no in the data set with L1210 [4] is 1 and 0.42; with L1210 [5], 1.02 and 0.48; in the data set with L1210 [6] it was 1 and 0.53. The Cell size with L1210 [7] is 65 and 85; in the data set on L1210 [8], 67.5 and 90; in the data set with L1210 [9] it was 62.5 and 90. The Control with L1210 [10] was 75%; with L1210 [11], 88% and 139%; in the data set on L1210 [12] it was 143%; in the data set on L1210 [13], 46% and 131%; in the data set on L1210 [14], 584%; in the data set on L1210 [15], 79%. Moreover, the Control is 106% and 282% with L1210 [16]; 393% with L1210 [17]; 101% and 246% with L1210 [18]; 121% with L1210 [19].

In the case of `CN(N=O)C(N)=O` [N-METHYL-N-NITROSUREA], in [3], the T1/2 came to 52.5 min.
